From paper PMC6034581 (Neoplasia (New York, N.Y.), 2018)

What was measured:
C4-2 cells = assay: MTS cell proliferation assay of in vitro cytotoxicity; format: cell-based; conditions: Homo sapiens, C4-2, 72 h, read-out: half minimal inhibitory concentration (IC50)
Procedure, shortened: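 AR-positive human prostate cancer C4-2 cells exposed for 72 hours to individual flavonoids or to a defined three-flavonoid mixture (molar ratio 1:1:2) across graded concentrations. Viability read by MTS cell proliferation assay; IC50 taken from the dose-effect curves. Data represent three or more independent experiments.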

[1] = Pharmacokinetics and bioavailability of ProFine ingredients; format: in vivo, Sprague-Dawley rats; conditions: ProFine 100 mg/kg oral gavage, rat plasma
rats = conditions: cited from earlier work
humans = conditions: up to 1000 mg daily for several months; cited from earlier work

Row | Structure (SMILES) | IC50 (C4-2 cells) | maximum plasma concentration [1] | acute oral toxicity (LD50) (rats) | adverse effects of human daily intakes (humans)
1 | O=c1cc(-c2ccc(O)c(O)c2)oc2cc(O)cc(O)c12 [luteolin] | 114 µM | 0.44 µM | > 5000 mg/kg | 
2 | O=c1c(O)c(-c2ccc(O)c(O)c2)oc2cc(O)cc(O)c12 [quercetin] |  |  |  | no adverse effects
